Measured values taken from PubChem BioAssay AID623984 (Vanderbilt High Throughput Screening Facility, 2012).
Calls of active or inactive are those of the source. The rule behind the calls is not given here.

Molecular target: Inward rectifier potassium channel 2 (Homo sapiens) (UniProt P63252)
Assay: KCNJ2 inward rectifier thallium flux activity – cell-based, human, concentration-response, selectivity assay for GIRK activator project, dose response (AID 623984)
Settings: T-REx-293 hKir2.1, thallium flux FluoZin-2; series mostly up to 100 µM
How it was run: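 Material: hKir2.1 T-REx-293 cells, tetracycline-induced; Dosing: compound addition solution containing 0.2% DMSO; Times: 4 min compound pre-incubation before stimulus; Signal: FluoZin-2 thallium-flux fluorescence at 1 Hz; Benchmarks: vehicle and uninduced-cell wells; Replicates: triplicate wells, four-parameter logistic curve fits.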

Sequence of Inward rectifier potassium channel 2 (Homo sapiens) (P63252 whole entry, looked up): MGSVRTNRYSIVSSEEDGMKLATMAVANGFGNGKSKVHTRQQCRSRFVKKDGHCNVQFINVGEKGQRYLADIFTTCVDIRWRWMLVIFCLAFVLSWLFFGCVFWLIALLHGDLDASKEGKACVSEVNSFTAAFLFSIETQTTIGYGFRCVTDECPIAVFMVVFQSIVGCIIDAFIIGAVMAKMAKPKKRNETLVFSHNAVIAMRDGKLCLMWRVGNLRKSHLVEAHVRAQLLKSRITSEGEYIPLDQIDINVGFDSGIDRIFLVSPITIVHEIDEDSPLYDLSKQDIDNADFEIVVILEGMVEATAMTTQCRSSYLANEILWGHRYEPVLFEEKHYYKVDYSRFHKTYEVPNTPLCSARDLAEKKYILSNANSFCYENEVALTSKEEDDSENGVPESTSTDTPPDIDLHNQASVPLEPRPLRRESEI

Cc1cc(NC(=O)Nc2ccc(F)c(F)c2)n(-c2ccccc2)n1
outcome: inactive
